Measured values published in EPA's CvTdb concentration-time database.

Key:
Rat [1] = experiment: concentration in liver after dosing; settings: 5 h; dosed: Bis 2-Chloroethoxy Methane; 20 mg/kg; iv; Male; F344
Rat [2] = experiment: concentration in liver after dosing; settings: 10 min; dosed: Bis 2-Chloroethoxy Methane; 20 mg/kg; iv; Female; F344
Rat [3] = experiment: concentration in liver after dosing; settings: 20 min; dosed: Bis 2-Chloroethoxy Methane; 20 mg/kg; iv; Male; F344
Rat [4] = experiment: concentration in liver after dosing; settings: 1 h; dosed: Bis 2-Chloroethoxy Methane; 20 mg/kg; iv; Female; F344
Rat [5] = experiment: concentration in heart after dosing; settings: 20 min; dosed: Bis 2-Chloroethoxy Methane; 20 mg/kg; iv; Female; F344
Rat [6] = experiment: concentration in plasma after dosing; settings: 20 min; dosed: Bis 2-Chloroethoxy Methane; 20 mg/kg; iv; Male; F344
Rat [7] = experiment: concentration in plasma after dosing; settings: 4 h; dosed: Bis 2-Chloroethoxy Methane; 40 mg/kg; iv; Male; Harlan Sprague Dawley
Rat [8] = experiment: concentration in plasma after dosing; settings: 2 h; dosed: Bis 2-Chloroethoxy Methane; 20 mg/kg; iv; Male; F344
Rat [9] = experiment: concentration in thymus after dosing; settings: 3 h; dosed: Bis 2-Chloroethoxy Methane; 20 mg/kg; iv; Male; F344
Rat [10] = experiment: concentration in brain after dosing; settings: 12 h; dosed: Fluorotelomer alcohol 8+2; 80 mg/kg; oral; Female; Harlan Sprague Dawley
Rat [11] = experiment: concentration in kidney after dosing; settings: 0.5 h; dosed: Fluorotelomer alcohol 8+2; 80 mg/kg; oral; Female; Harlan Sprague Dawley
Rat [12] = experiment: concentration in plasma after dosing; settings: dosed: Fluorotelomer alcohol 8+2, 12 mg/kg, oral, Male, Harlan Sprague Dawley
Rat [13] = experiment: concentration in plasma after dosing; settings: 40 min; dosed: Di-n-butyl phthalate; 20 mg/kg; iv; Male; Sprague-Dawley
Rat [14] = experiment: concentration in plasma after dosing; settings: 20 min; dosed: Di-n-butyl phthalate; 20 mg/kg; iv; Male; Sprague-Dawley
Rat [15] = experiment: concentration in plasma after dosing; settings: 10 min; dosed: Di-n-butyl phthalate; 50 mg/kg; oral; Male; Sprague-Dawley
Rat [16] = experiment: concentration in plasma after dosing; settings: 1 h; dosed: Di-n-butyl phthalate; 100 mg/kg; oral; Male; Sprague-Dawley
Rat [17] = experiment: concentration in plasma after dosing; settings: dosed: Perfluorodecanoic acid, 2 mg/kg, iv, Male, F344
Rat [18] = experiment: concentration in kidney after dosing; settings: 864 h; dosed: Perfluorodecanoic acid; 10 mg/kg; oral; Female; Harlan Sprague Dawley
Rat [19] = experiment: concentration in plasma after dosing; settings: 3 h; dosed: Primidone; 80 mg/kg; oral; Male; F344
Rat [20] = experiment: concentration in plasma after dosing; settings: 1.5 h; dosed: Primidone; 80 mg/kg; oral; Male; F344
Rat [21] = experiment: concentration in plasma after dosing; settings: 18 h; dosed: Primidone; 80 mg/kg; oral; Male; F344
Rat [22] = experiment: concentration in heart after dosing; settings: 5.333 h; dosed: Thiodiglycolic Acid; 20 mg/kg; iv; Female; Harlan Sprague Dawley
Rat [23] = experiment: concentration in liver after dosing; settings: 10 h; dosed: Thiodiglycolic Acid; 20 mg/kg; iv; Female; Harlan Sprague Dawley
Rat [24] = experiment: concentration in liver after dosing; settings: 3 h; dosed: Thiodiglycolic Acid; 20 mg/kg; iv; Female; Harlan Sprague Dawley
Rat [25] = experiment: concentration in liver after dosing; settings: 1 h; dosed: Thiodiglycolic Acid; 20 mg/kg; iv; Male; Harlan Sprague Dawley
Rat [26] = experiment: concentration in liver after dosing; settings: 20 min; dosed: Thiodiglycolic Acid; 20 mg/kg; iv; Female; Harlan Sprague Dawley
Rat [27] = experiment: concentration in thymus after dosing; settings: 3 h; dosed: Thiodiglycolic Acid; 20 mg/kg; iv; Male; Harlan Sprague Dawley
Rat [28] = experiment: concentration in plasma after dosing; settings: 10 min; dosed: Thiodiglycolic Acid; 20 mg/kg; iv; Female; Harlan Sprague Dawley
Rat [29] = experiment: concentration in thymus after dosing; settings: 4 h; dosed: Thiodiglycolic Acid; 20 mg/kg; iv; Female; Harlan Sprague Dawley
Rat [30] = experiment: concentration in plasma after dosing; settings: dosed: dichloroacetic acid, 100 mg/kg, oral, Male, F344
Rat [31] = experiment: concentration in plasma after dosing; settings: dosed: dichloroacetic acid, 40 mg/kg, oral, Female, Harlan Sprague Dawley
dog = experiment: concentration in urine after dosing; settings: dosed: trichloroethylene, 100 ppm, inhalation, duration: 6 hr, male, beagle
Outline: (§1)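 Data points giving concentration or amount against time came from published in vivo toxicokinetic studies and from two structured collections. PubMed searching, classifier screening and manual review located the studies. Most points were digitised from plot screenshots using WebPlotDigitizer, the rest were copied from tables, and all keep their reported units.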

human = experiment: concentration in urine after dosing; settings: dosed: trichloroethylene, inhalation, duration: 2 hr - 20 min
Outline: as §1

ClCCOCOCCCl [Bis 2-Chloroethoxy Methane]
Settings	concentration in heart [ng/g]	concentration in liver [ng/g]	concentration in plasma [ng/mL]	concentration in thymus [ng/g]
Rat [1]	–	42.7	–	–
Rat [2]	–	973	–	–
Rat [3]	–	3030	–	–
Rat [4]	–	610	–	–
Rat [5]	6490	–	–	–
Rat [6]	–	–	5580	–
Rat [7]	–	–	162	–
Rat [8]	–	–	282	–
Rat [9]	–	–	–	394

OCCC(F)(F)C(F)(F)C(F)(F)C(F)(F)C(F)(F)C(F)(F)C(F)(F)C(F)(F)F [Fluorotelomer alcohol 8+2]
Settings	concentration in brain [ng/g]	concentration in kidney [ng/g]
Rat [10]	571	–
Rat [11]	–	3400

Rat [12]
Settings	concentration in plasma [ng/mL]
0.25 h	253
6 h	40.7

CCCCOC(=O)c1ccccc1C(=O)O [Mono-n-butyl phthalate]
Settings	concentration in plasma [ng/mL]
Rat [13]	8270
Rat [14]	21800
Rat [15]	26100
Rat [16]	27100

O=C(O)C(F)(F)C(F)(F)C(F)(F)C(F)(F)C(F)(F)C(F)(F)C(F)(F)C(F)(F)C(F)(F)F [Perfluorodecanoic acid]
Rat [17]
Settings	concentration in plasma [ng/mL]
12 h	5770
1200 h	860

Settings	concentration in kidney [ng/g]
Rat [18]	16700

CCC1(c2ccccc2)C(=O)NC(=O)NC1=O [Phenobarbital]
Settings	concentration in plasma [ng/mL]
Rat [19]	5240
Rat [20]	3100
Rat [21]	3110

O=C(O)CSCC(=O)O [Thiodiglycolic Acid]
Settings	concentration in heart [ng/g]	concentration in liver [ng/g]	concentration in plasma [ng/mL]	concentration in thymus [ng/g]
Rat [22]	321	–	–	–
Rat [23]	–	4910	–	–
Rat [24]	–	11500	–	–
Rat [25]	–	126000	–	–
Rat [26]	–	47100	–	–
Rat [27]	–	–	–	1430
Rat [28]	–	–	38100	–
Rat [29]	–	–	–	637

O=C(O)C(Cl)Cl [dichloroacetic acid]
concentration in plasma [ng/mL]
Settings	1 h	1.25 h	2 min
Rat [30]	–	43500	2560
Rat [31]	6320	–	787

O=C(O)C(Cl)(Cl)Cl [trichloroacetic acid]
dog
Settings	concentration in urine [ng/mL]
24 h	32600
48 h	92800
72 h	204000
96 h	386000
120 h	228000

concentration in urine [mg/kg], human
Settings	2.667 h	6.667 h	10.67 h	19.67 h
1348 mg	6.6	14.2	15.6	21.1
1681 mg	4.3	10.6	22.2	24.9
3907 mg	3	14.2	22.9	26.7
